In brackets after ≈: the same amount, converted by molar mass.
How the values were obtained:
[1] = target: Epidermal growth factor receptor (Homo sapiens, UniProt P00533); experiment: Inhibition of recombinant human GST-tagged EGFR (668 to 1210 residues) expressed in baculovirus expression system using Poly(Glu,Tyr)4:1 as substrate after 1 hr by ELISA
[2] = target: Epidermal growth factor receptor (Homo sapiens, UniProt P00533, L858R/T790M); experiment: Inhibition of recombinant human GST-tagged EGFR L858R/T790M double mutant expressed in baculovirus expression system using Poly(Glu,Tyr)4:1 as substrate after 1 hr by ELISA
Sequence of Epidermal growth factor receptor (Homo sapiens, UniProt P00533, L858R/T790M) (P00533 25-1210 T790M/L858R limits assumed): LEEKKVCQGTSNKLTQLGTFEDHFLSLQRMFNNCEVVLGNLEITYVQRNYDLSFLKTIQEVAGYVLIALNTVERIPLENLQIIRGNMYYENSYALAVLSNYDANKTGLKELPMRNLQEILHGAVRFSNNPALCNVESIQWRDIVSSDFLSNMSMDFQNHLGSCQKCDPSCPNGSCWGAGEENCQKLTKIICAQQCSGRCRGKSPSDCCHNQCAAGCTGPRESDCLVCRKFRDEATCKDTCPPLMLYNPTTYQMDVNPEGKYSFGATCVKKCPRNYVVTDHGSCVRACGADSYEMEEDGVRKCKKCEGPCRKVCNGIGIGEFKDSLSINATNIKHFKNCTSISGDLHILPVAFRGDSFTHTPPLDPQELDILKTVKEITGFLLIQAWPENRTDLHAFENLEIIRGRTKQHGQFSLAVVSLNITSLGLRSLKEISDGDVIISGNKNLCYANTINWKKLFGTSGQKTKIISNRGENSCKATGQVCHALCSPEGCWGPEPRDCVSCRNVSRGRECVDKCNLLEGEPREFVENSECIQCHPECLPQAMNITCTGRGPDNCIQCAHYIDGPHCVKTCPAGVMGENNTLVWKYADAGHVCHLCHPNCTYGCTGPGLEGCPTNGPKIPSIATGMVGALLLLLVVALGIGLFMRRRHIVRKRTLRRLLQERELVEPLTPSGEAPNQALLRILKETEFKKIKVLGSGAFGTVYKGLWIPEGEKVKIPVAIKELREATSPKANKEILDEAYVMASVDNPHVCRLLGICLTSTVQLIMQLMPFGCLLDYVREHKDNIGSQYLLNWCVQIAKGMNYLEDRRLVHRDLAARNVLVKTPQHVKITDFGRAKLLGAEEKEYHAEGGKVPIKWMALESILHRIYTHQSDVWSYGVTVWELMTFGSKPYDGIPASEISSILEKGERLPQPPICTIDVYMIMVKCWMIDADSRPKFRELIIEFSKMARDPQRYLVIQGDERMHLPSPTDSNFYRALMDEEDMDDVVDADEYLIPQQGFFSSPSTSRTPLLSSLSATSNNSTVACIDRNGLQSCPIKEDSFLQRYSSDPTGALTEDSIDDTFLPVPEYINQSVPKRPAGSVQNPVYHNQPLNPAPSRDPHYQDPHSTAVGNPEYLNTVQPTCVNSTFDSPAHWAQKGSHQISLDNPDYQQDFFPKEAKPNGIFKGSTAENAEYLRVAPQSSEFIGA

Homo sapiens [3] = species: Homo sapiens; experiment: Selectivity ratio of IC50 for recombinant human GST-tagged EGFR (668 to 1210 residues) expressed in baculovirus expression system to IC50 for recombinant human GST-tagged EGFR L858R/T790M double mutant expressed in baculovirus expression system
How it was run: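 ELISA-based EGFR tyrosine kinase assay run on wild-type and L858R/T790M enzymes. IC50 values come from at least three independent determinations, reported as means ± SD. Selectivity is the wild-type IC50 divided by the L858R/T790M IC50.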

A-431 = experiment: Cytotoxicity against human A431 cells harboring wild type EGFR assessed as reduction in cell viability after 72 hrs by SRB assay; type: cell-based; conditions: A-431, 72 h
How it was run: (§1)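 Cell growth inhibition measured by sulforhodamine B colorimetric assay in H1975 (EGFR L858R/T790M) and A431 (overexpressed wild-type EGFR) cells; IC50 values are means ± SD of at least three independent determinations. Selectivity is taken as the A431:H1975 IC50 ratio.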

NCI-H1975 = experiment: Antiproliferative activity against human NCI-H1975 cells harboring EGFR L858R/T790M double mutant after 72 hrs by SRB assay; type: functional, cell-based; conditions: NCI-H1975, 72 h; how it was run: as §1
Homo sapiens [4] = species: Homo sapiens; experiment: Selectivity index, ratio of IC50 for human A431 cells harboring wild type EGFR to IC50 for human NCI-H1975 cells harboring EGFR L858R/T790M double mutant; how it was run: as §1
[5] = Aqueous solubility in pH 7.4 PBS buffer by UV-Visible spectrophotometric method; type: physicochemical
How it was run: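 Solubility determined in 0.1 M PBS, pH 7.4, by UV-visible spectrophotometry.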

Sequence of Epidermal growth factor receptor (Homo sapiens, UniProt P00533) (P00533 whole entry, the tested form may be a part): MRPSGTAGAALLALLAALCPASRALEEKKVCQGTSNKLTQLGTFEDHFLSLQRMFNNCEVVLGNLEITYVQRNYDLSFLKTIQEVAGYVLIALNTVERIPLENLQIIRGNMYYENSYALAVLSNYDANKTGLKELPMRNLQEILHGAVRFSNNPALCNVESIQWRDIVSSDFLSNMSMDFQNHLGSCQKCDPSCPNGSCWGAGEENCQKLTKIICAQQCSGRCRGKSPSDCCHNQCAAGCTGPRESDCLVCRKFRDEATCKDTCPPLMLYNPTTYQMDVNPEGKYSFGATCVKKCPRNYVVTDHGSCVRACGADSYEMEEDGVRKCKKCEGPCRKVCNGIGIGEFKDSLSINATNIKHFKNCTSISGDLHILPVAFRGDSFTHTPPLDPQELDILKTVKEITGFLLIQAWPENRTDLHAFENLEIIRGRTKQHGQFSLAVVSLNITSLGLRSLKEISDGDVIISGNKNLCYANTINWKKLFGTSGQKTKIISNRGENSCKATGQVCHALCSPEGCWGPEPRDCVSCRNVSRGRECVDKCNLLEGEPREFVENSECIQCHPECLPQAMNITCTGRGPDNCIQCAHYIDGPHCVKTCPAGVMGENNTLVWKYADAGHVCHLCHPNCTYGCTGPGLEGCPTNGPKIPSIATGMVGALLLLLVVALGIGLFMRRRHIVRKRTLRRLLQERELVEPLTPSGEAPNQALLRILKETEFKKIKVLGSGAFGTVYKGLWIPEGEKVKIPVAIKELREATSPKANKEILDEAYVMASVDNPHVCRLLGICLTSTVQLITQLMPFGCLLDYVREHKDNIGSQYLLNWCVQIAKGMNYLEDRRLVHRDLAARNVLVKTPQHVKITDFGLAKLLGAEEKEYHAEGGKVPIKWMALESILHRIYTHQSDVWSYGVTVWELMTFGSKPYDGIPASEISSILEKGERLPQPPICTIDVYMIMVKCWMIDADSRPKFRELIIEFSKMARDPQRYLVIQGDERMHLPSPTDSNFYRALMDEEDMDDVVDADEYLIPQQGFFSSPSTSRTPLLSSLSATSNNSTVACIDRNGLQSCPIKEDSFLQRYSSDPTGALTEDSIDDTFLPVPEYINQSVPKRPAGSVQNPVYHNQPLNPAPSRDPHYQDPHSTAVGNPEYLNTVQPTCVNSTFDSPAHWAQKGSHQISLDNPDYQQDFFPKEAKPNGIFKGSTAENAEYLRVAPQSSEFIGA

SMILES | IC50 [1] | IC50 [2] | Ratio IC50 (Homo sapiens [3]) | IC50 (A-431) | IC50 (NCI-H1975) | Ratio IC50 (Homo sapiens [4]) | solubility [5]
C=CC(=O)Nc1cccc(-n2c(=O)n(C(C)C)c(=O)c3cnc(Nc4ccc(N5CCN(C)CC5)c(C)c4)nc32)c1 | 34 nM | 1 nM | 34 | 954 nM | 24 nM | 40 | 280 µg/mL (≈ 505 µM)
C=CC(=O)Nc1cccc(-n2c(=O)n(C)c(=O)c3cnc(Nc4ccccc4)nc32)c1 | 82 nM | 68 nM | 1.2 | > 10000 nM | 9260 nM |  | < 10 µg/mL
C=CC(=O)Nc1cccc(-n2c(=O)n(C(C)C)c(=O)c3cnc(Nc4ccc(N(C)CCN(C)C)cc4OC)nc32)c1 | 121 nM | 16 nM | 7.6 | 1950 nM | 138 nM | 14 | 1050 µg/mL (≈ 1840 µM)
C=CC(=O)Nc1cccc(-n2c(=O)n(C)c(=O)c3cnc(Nc4ccc(N5CCN(C(C)=O)CC5)cc4OC)nc32)c1 | 180 nM | 46 nM | 3.9 | > 10000 nM | > 10000 nM |  | < 10 µg/mL
C=CC(=O)Nc1cccc(-n2c(=O)n(Cc3ccccc3)c(=O)c3cnc(Nc4ccc(N5CCC(N(C)C)CC5)cc4OC)nc32)c1 | 1.2 nM | 1.9 nM | 0.6 | 3300 nM | 278 nM | 12 | 137 µg/mL (≈ 212 µM)
C=CC(=O)Nc1cccc(-n2c(=O)n(CCC)c(=O)c3cnc(Nc4ccc(N5CCC(N(C)C)CC5)cc4OC)nc32)c1 | 13 nM | 0.4 nM | 33 | 4130 nM | 60 nM | 69 | 184 µg/mL (≈ 307 µM)
C=CC(=O)Nc1cccc(-n2c(=O)n(C)c(=O)c3cnc(Nc4ccc(N5CCSCC5)cc4OC)nc32)c1 | 314 nM | 91 nM | 3.5 | 8370 nM | 573 nM | 15 | 45 µg/mL (≈ 82.5 µM)
C=CC(=O)Nc1cccc(-n2c(=O)n(CCc3ccccc3)c(=O)c3cnc(Nc4ccc(N5CCC(N(C)C)CC5)cc4OC)nc32)c1 | 0.7 nM | 1 nM | 0.7 | 2040 nM | 189 nM | 11 | 99 µg/mL (≈ 150 µM)
C=CC(=O)Nc1cccc(-n2c(=O)n(C)c(=O)c3cnc(Nc4ccc(N5CCOCC5)cc4OC)nc32)c1 | 341 nM | 70 nM | 4.9 | > 10000 nM | > 10000 nM |  | 61 µg/mL (≈ 115 µM)
C=CC(=O)Nc1cccc(-n2c(=O)n(C(C)C)c(=O)c3cnc(Nc4ccc(N5CCN(C)CC5)c(OC)c4)nc32)c1 | 119 nM | 6.8 nM | 18 | 1050 nM | 37 nM | 28 | 309 µg/mL (≈ 541 µM)
C=CC(=O)Nc1cccc(-n2c(=O)n(C(C)C)c(=O)c3cnc(Nc4ccc(N5CCC(N(C)C)CC5)cc4OC)nc32)c1 | 20 nM | 0.8 nM | 25 | > 10000 nM | 50 nM |  | 176 µg/mL (≈ 294 µM)
C=CC(=O)Nc1cccc(-n2c(=O)n(C(C)C)c(=O)c3cnc(Nc4ccc(OCCN(C)C)cc4OC)nc32)c1 | 227 nM | 115 nM | 2 | 3600 nM | 99 nM | 36 | 647 µg/mL (≈ 1160 µM)
C=CC(=O)Nc1cccc(Nc2nc(Nc3ccc(N4CCN(C(C)=O)CC4)cc3OC)ncc2C(F)(F)F)c1 [ROCILETINIB] |  |  |  | 641 nM | 31 nM |  | 
C=CC(=O)Nc1cccc(-n2c(=O)n(C)c(=O)c3cnc(Nc4ccc(N5CCC(N(C)C)CC5)cc4OC)nc32)c1 |  |  |  | 3890 nM | 230 nM |  | 531 µg/mL (≈ 931 µM)
C=CC(=O)Nc1cccc(-n2c(=O)n(CC)c(=O)c3cnc(Nc4ccc(N5CCC(N(C)C)CC5)cc4OC)nc32)c1 | 111 nM | 2.5 nM | 44 | > 10000 nM | 175 nM |  | 229 µg/mL (≈ 392 µM)
C=CC(=O)Nc1cccc(-n2c(=O)n(C(C)C)c(=O)c3cnc(Nc4ccc(N5CCC(N6CCN(C)CC6)CC5)cc4OC)nc32)c1 | 240 nM | 14 nM | 17 | 1380 nM | 154 nM | 9 | 121 µg/mL (≈ 185 µM)
C=CC(=O)Nc1cccc(-n2c(=O)n(CCCc3ccccc3)c(=O)c3cnc(Nc4ccc(N5CCC(N(C)C)CC5)cc4OC)nc32)c1 | 3.8 nM | 1.4 nM | 2.7 | 1460 nM | 358 nM | 4.1 | 104 µg/mL (≈ 154 µM)
